The results in this text go back to ChEMBL document CHEMBL2150994, “Design, synthesis, and pharmacological evaluation of glutamate carboxypeptidase II (GCPII) inhibitors based on thioalkylbenzoic acid scaffolds” (J Med Chem, 2012).

Data set [1] concerns the target Glutamate carboxypeptidase 2 (Homo sapiens, UniProt Q04609). The data set is described as follows: Inhibition of human recombinant GCP2 using N-acetyl-L-aspartyl-[3H]-L-glutamate as substrate by microplate assay. An outline of the steps:
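Radiometric enzyme assay using purified human recombinant GCPII with N-acetyl-L-aspartyl-[3H]-L-glutamate as substrate. IC50 was determined.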

Data set [2] can be described thus: AUC (0 to infinity) in fasted rat at 10 mg/kg, po. The format is ADME, organism-based. Further details: time infinity, dose 10 mg/kg, route oral. Conditions: plasma. An outline of the steps:
(§1)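 Fasted rats dosed at 10 mg/kg intravenously (n = 4) or orally (n = 9). Plasma was sampled and the pharmacokinetic parameters Cmax, Tmax, AUCinf, CL/F, terminal t1/2 and oral bioavailability F were derived. Values are given as mean ± deviation for each route.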

For data set [3], the system named is Salmonella typhimurium. Kind of data set: Mutagenic activity in Salmonella typhimurium TA1537 by Ames test in presence of S9 fraction. The format is toxicity, organism-based. The conditions noted are these: salmonella enterica subsp. enterica serovar typhimurium. In general terms: In the Ames test, an excess of revertant colonies over the control signals mutagenicity.

Data set [4] can be described thus: Inhibition of strychnine-sensitive glycine receptor at 10 uM. An outline of the steps:
(§2)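 Outsourced receptor binding and enzyme panel, covering NMDA receptor (agonist, glycine, phencyclidine and polyamine sites), AMPA, kainate, strychnine-sensitive glycine receptor and kidney-type glutaminase. Percent inhibition was measured at 10 μM, with glutaminase tested up to 100 μM.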

The subject of the next data set is Rattus norvegicus. Kind of data set: Antinociceptive activity in rat chronic constriction injury neuropathic pain model assessed as reduction of thermal hyperalgesia at 0.1 mg/kg/day measured on day 8 and 12 relative to vehicle-treated control. The format is functional, organism-based. An outline of the steps: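 Rat chronic constriction injury model of neuropathic pain, after Bennett. Dosing was oral at 0.1 mg kg-1 day-1 against vehicle-treated controls. Read-out was thermal hyperalgesia on days 8 and 12, with significance at p < 0.05.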

Data set [5] is described as follows: AUC (0 to infinity) in fasted rat at 10 mg/kg, iv. The conditions noted are these: plasma. Further details: time infinity, dose 10 mg/kg, route intravenous. Type of data set: ADME, organism-based. An outline of the steps:
as §1

Data set [6] in a line: Inhibition of NMDA receptor glycine binding site at 10 uM. An outline of the steps: as §2
For data set [7], the system named is Salmonella typhimurium. Kind of data set: Mutagenic activity in Salmonella typhimurium TA98 by Ames test in presence of S9 fraction. The format is toxicity, organism-based. Conditions: salmonella enterica subsp. enterica serovar typhimurium.
A short description of data set [8]: Tmax in fasted rat at 10 mg/kg, po. Type of data set: ADME, organism-based. Further details: dose 10 mg/kg, route oral. Conditions: in vivo. An outline of the steps: as §1
In data set [9] the test system is Liver. The data set is described as follows: Metabolic stability in dog liver microsomes after 2 hrs. Type of data set: ADME, Canis lupus familiaris, Microsome. An outline of the steps: (§3)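 Compound was incubated with liver microsomes from mouse, rat, dog, monkey and human for 2 h. Metabolism was assessed by detection of compound turnover.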
Background: Microsomes from liver hold many membrane-bound enzymes, among them those of drug oxidation.

The test system of data set [10] is Liver microsomes. The data set is described as follows: Metabolic stability in human liver microsomes after 2 hrs. Type of data set: ADME, Microsome. An outline of the steps:
as §3

Data set [11] is described as follows: Inhibition of kainate receptor at 10 uM. An outline of the steps: as §2
A short description of data set [12]: Oral bioavailability in fasted rat at 10 mg/kg. The conditions noted are these: in vivo. The format is ADME, organism-based. An outline of the steps:
as §1

Data set [13] can be described thus: Apparent oral clearance in fasted rat at 10 mg/kg. Type of data set: ADME, organism-based. Further details: dose 10 mg/kg, route oral. Conditions: in vivo. An outline of the steps:
as §1

The test system of data set [14] is Liver microsomes. Kind of data set: Metabolic stability in rat liver microsomes after 2 hrs. Type of data set: ADME, Microsome. An outline of the steps: as §3
In data set [15] the test system is Salmonella typhimurium. The data set is described as follows: Mutagenic activity in Salmonella typhimurium TA100 by Ames test in absence of S9 fraction. The format is toxicity, organism-based. The conditions noted are these: salmonella enterica subsp. enterica serovar typhimurium.
Data set [16] deals with Salmonella typhimurium. Kind of data set: Mutagenic activity in Salmonella typhimurium TA1535 by Ames test in absence of S9 fraction. The format is toxicity, organism-based. Conditions: salmonella enterica subsp. enterica serovar typhimurium.
Data set [17] is described as follows: Inhibition of NMDA receptor phencyclidine binding site at 10 uM. An outline of the steps: as §2
Data set [18] concerns the target T1, Glutaminase kidney isoform, mitochondrial (Homo sapiens) (UniProt O94925).
T1 sequence (whole entry): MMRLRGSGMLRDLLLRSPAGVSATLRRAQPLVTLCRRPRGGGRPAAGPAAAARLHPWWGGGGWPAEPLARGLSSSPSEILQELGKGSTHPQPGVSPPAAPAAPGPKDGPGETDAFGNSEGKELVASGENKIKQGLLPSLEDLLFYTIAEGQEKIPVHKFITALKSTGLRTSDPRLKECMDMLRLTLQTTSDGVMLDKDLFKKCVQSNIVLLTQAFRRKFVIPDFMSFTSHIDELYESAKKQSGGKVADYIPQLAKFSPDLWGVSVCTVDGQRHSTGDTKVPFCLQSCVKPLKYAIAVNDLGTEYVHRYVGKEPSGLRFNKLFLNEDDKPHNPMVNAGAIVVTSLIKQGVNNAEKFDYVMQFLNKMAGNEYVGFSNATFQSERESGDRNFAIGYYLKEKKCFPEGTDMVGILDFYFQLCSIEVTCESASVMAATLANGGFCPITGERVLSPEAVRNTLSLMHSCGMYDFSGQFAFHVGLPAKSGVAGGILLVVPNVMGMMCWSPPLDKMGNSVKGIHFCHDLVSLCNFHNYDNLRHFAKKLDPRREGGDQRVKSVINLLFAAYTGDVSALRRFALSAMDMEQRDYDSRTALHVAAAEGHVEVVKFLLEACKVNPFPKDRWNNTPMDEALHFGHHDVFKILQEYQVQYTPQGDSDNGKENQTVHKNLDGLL
The data set is described as follows: Inhibition of glutaminase kidney isoform at 100 uM.

The test system of data set [19] is Salmonella typhimurium. The data set is described as follows: Mutagenic activity in Salmonella typhimurium TA98 by Ames test in absence of S9 fraction. The format is toxicity, organism-based. The conditions noted are these: salmonella enterica subsp. enterica serovar typhimurium.
Data set [20] in a line: Terminal half life in fasted rat at 10 mg/kg, iv. Type of data set: ADME, organism-based. Further details: dose 10 mg/kg, route intravenous. Conditions: in vivo, read-out: beta t1/2 (converted). An outline of the steps:
as §1

A short description of data set [21]: Inhibition of AMPA receptor at 10 uM. An outline of the steps: as §2
Data set [22] in a line: Cmax in fasted rat at 10 mg/kg, po. Type of data set: ADME, organism-based. Further details: dose 10 mg/kg, route oral. The conditions noted are these: in vivo. An outline of the steps: as §1
Data set [23] in a line: Inhibition of NMDA receptor polyamine binding site at 10 uM. An outline of the steps: as §2
For data set [24], the system named is Liver. Kind of data set: Metabolic stability in mouse liver microsomes after 2 hrs. Type of data set: ADME, Microsome. An outline of the steps: as §3
Data set [25] is described as follows: Inhibition of NMDA receptor at 10 uM. An outline of the steps: as §2
Data set [26] concerns Salmonella typhimurium. The data set is described as follows: Mutagenic activity in Salmonella typhimurium TA1535 by Ames test in presence of S9 fraction. The format is toxicity, organism-based. Conditions: salmonella enterica subsp. enterica serovar typhimurium.
In data set [27] the target is Voltage-gated inwardly rectifying potassium channel KCNH2 (Homo sapiens, UniProt Q12809). Kind of data set: Inhibition of human ERG upto 100 uM. An outline of the steps:
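hERG channel assay run by an external contractor, with compound tested at concentrations up to 100 μM.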

Data set [28] is described as follows: Apparent oral clearance in fasted rat at 10 mg/kg, iv. Type of data set: ADME, organism-based. Further details: dose 10 mg/kg, route oral. The conditions noted are these: in vivo. An outline of the steps: as §1
The test system of data set [29] is Salmonella typhimurium. The data set is described as follows: Mutagenic activity in Salmonella typhimurium TA1537 by Ames test in absence of S9 fraction. The format is toxicity, organism-based. The conditions noted are these: salmonella enterica subsp. enterica serovar typhimurium.
A short description of data set [30]: Terminal half life in fasted rat at 10 mg/kg, po. Type of data set: ADME, organism-based. Further details: dose 10 mg/kg, route oral. The conditions noted are these: in vivo, read-out: beta t1/2 (converted). An outline of the steps: as §1
The nature of data set [31]: Metabolic stability in monkey liver microsomes after 2 hrs. The format is ADME, Macaca mulatta, Microsome. Conditions: rhesus monkey. An outline of the steps: as §3
Data set [32] deals with Salmonella typhimurium. The data set is described as follows: Mutagenic activity in Salmonella typhimurium TA100 by Ames test in presence of S9 fraction. Type of data set: toxicity, organism-based. The conditions noted are these: salmonella enterica subsp. enterica serovar typhimurium.

pIC50: −log10 of the molar value. The source made the active and inactive calls. The calls are words filed in the database; no cut-off is given here. A value given as a limit tells only on which side of the number the result lay.

Chain of Glutamate carboxypeptidase 2 (Q04609 whole entry): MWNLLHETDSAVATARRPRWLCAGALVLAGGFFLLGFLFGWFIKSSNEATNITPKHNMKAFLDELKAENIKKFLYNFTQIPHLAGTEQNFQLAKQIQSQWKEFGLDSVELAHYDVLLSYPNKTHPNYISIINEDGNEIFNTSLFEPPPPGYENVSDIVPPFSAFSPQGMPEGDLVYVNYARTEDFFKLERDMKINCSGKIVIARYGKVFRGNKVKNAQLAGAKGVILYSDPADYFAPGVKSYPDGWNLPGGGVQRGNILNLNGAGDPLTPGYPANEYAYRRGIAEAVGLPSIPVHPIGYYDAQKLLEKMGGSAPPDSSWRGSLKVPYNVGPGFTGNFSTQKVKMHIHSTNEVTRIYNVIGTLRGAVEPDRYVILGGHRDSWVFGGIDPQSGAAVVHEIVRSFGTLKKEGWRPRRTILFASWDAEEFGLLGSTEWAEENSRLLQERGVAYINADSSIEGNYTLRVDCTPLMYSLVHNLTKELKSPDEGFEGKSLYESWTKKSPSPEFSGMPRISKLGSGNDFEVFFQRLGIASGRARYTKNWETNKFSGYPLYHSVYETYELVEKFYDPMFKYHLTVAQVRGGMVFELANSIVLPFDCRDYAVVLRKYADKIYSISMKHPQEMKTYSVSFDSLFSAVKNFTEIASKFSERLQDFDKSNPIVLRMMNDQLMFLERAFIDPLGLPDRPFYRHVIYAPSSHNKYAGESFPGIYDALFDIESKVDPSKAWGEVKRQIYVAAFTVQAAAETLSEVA
Chain of Voltage-gated inwardly rectifying potassium channel KCNH2 (Q12809 whole entry): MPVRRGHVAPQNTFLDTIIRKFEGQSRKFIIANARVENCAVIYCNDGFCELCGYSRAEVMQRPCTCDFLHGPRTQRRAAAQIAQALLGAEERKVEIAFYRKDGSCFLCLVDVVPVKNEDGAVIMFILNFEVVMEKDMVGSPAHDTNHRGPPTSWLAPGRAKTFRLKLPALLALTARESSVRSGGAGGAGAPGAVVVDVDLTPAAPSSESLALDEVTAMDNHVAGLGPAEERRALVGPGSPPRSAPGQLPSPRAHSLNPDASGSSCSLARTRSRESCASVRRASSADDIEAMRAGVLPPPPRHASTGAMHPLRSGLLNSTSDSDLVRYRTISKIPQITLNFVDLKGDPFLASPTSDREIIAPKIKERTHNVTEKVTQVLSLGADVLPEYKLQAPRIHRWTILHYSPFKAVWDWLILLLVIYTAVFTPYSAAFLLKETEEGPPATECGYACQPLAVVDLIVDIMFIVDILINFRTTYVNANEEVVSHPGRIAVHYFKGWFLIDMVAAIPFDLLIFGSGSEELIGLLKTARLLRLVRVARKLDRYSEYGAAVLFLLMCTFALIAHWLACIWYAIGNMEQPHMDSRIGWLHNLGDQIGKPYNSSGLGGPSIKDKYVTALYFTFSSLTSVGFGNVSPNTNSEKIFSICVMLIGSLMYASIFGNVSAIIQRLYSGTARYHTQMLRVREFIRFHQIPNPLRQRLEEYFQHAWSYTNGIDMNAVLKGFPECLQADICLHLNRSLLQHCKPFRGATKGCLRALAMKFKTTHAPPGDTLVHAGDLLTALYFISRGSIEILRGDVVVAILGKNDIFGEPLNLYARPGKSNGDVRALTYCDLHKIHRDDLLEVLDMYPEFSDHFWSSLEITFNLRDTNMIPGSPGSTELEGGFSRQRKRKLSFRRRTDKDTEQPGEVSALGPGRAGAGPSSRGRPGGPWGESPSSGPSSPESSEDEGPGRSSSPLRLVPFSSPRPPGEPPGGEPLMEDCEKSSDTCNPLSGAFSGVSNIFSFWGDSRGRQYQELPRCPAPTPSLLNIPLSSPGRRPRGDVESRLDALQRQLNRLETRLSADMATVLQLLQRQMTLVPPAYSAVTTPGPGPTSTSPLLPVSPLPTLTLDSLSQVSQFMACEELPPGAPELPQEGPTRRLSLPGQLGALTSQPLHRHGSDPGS

In general, pIC50 refers to the negative decadic logarithm of the IC50, by convention in mol/L. Regarding `O=C(O)c1ccccc1CCS`, in data set [1], the negative logarithm of the IC50 (pIC50) is 6.03.

For `O=C(O)c1cc(CS)ccc1-c1ccccc1`, in data set [1], the negative-log IC50 (pIC50) was 5.24.

`O=C(O)c1ccccc1-c1cccc(CCS)c1C(=O)O`: the negative logarithm of the IC50 (pIC50) in data set [1] is 6.64.

For the compound `O=C(O)c1cccc(CS)c1`, in data set [1], the negative logarithm of the IC50 (pIC50) was 5.89.

`O=C(O)c1cccc(COc2ccc(CS)cc2C(=O)O)c1`: the pIC50 in data set [1] is 8.70.

For the compound `O=C(O)c1ccccc1COc1cccc(CCS)c1C(=O)O`, the pIC50 in [1] is 6.85.

A word on the AUC(0-inf): it is the area under the concentration-time curve extrapolated to infinity. In data set [2], `O=C(O)CCC(CCCS)C(=O)O` (centres undefined) returned an area under the curve AUC(0-inf) of 1820 ng·h/mL.

Turning to `O=C(O)c1c(CCS)cccc1OCc1ccccc1`, the negative logarithm of the IC50 (pIC50) in data set [1] is 6.70.

Consider `O=C(O)c1ccccc1-c1ccc(CS)cc1C(=O)O`, for which the pIC50 in data set [1] is 6.47.

One may read the inhibition as the percentage by which the read-out fell short of the control. A word on the Tmax: it is the time from dosing to the highest level. Broadly, the bioavailability is the share of a dose that reaches the circulation, judged against a reference dose that is usually intravenous. As usually defined, the CL/F is the apparent clearance, not corrected for the fraction that reaches the circulation. The term Cmax denotes the highest concentration seen after dosing. For the compound `O=C(O)c1cccc(-c2cccc(CCS)c2C(=O)O)c1`, the Activity entry in the data set on Salmonella typhimurium [3], in the data set on Salmonella typhimurium [7], with Salmonella typhimurium [15], with Salmonella typhimurium [16], in the data set on Salmonella typhimurium [19] and with Salmonella typhimurium [26] was “Non-toxic” throughout. Moreover, the Activity entry in the data set on Salmonella typhimurium [29] and in the data set with Salmonella typhimurium [32] was “Non-toxic” in each case. Moreover, the inhibition result in data set [4], in data set [11], in data set [17], in data set [18], in [21] and in data set [23] was “inactive” throughout. The outcome in the data set with Rattus norvegicus was Active. The AUC(0-inf) in [5] came out at 90600 ng·h/mL; in data set [2] it was 33800 ng·h/mL. Besides, the inhibition in data set [6] is 12%; in data set [25], below 5%. In [8], the Tmax worked out at 1.1 h. The Stability entry (in the data set with Liver [9]; in the data set with Liver microsomes [10]; in the data set on Liver microsomes [14]; in the data set on Liver [24]; in data set [31]) was “Stable” each time. Moreover, the bioavailability in data set [12] turned out to be 37%. Besides, the values for the apparent clearance CL/F in [13] and in [28] were 5.3 mL/min/kg and 4.45 mL/min/kg, respectively. Besides, the results for the half-life in data set [20] and in data set [30] were 3.6 h and 3.2 h, respectively. Moreover, the highest level in data set [22] (Cmax) was 7100 ng/mL. Besides, in [27], the “inhibition (INH)” value was “Not Active”.

On to `O=C(O)c1ccc(COc2cccc(CCS)c2C(=O)O)cc1`, for which the negative-log IC50 (pIC50) in data set [1] is 6.70.

Consider `O=C(O)c1ccc(COc2ccc(CS)cc2C(=O)O)cc1`, for which the pIC50 in data set [1] is 7.80.

Take `O=C(O)c1cccc(-c2ccc(CS)cc2C(=O)O)c1`: the pIC50 in data set [1] was 7.42.

In the case of `O=C(O)c1c(CCS)cccc1-c1ccccc1`, in data set [1], the negative-log IC50 (pIC50) was 5.85.

Take `O=C(O)c1ccc(-c2cccc(CCS)c2C(=O)O)cc1`: in data set [1], the pIC50 was 8.15.

On to `O=C(O)c1ccccc1COc1ccc(CS)cc1C(=O)O`, for which the pIC50 in [1] was 7.39.

Consider `O=C(O)c1cccc(COc2cccc(CCS)c2C(=O)O)c1`, for which the negative logarithm of the IC50 (pIC50) in data set [1] was 7.16.

Take `O=C(O)c1ccc(-c2ccc(CS)cc2C(=O)O)cc1`: the pIC50 in data set [1] was 7.28.
